Measurements reported in ChEMBL document CHEMBL1127804 (J Med Chem, 1994).

Experiments:
[1] = test system: SCC-7; assay: Tested for inhibitory concentration against SCC-VII murine squamous carcinoma cell line; assay type: functional, cell-based; conditions: Mus musculus
Procedure, shortened: (§1)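 SCC VII (murine) or SCC25 (human) squamous carcinoma cells were plated at 2×10^3/well in DME with 10% FBS for 24 h at 37 °C, 5% CO2. Drug was added at 10 concentrations from 0.1 nM to 3 μM for a further 72 h. Growth was read by sulforhodamine B protein stain at 530 nm.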

[2] = test system: MCF7; assay: Tested for inhibitory concentration against MCF-7 human breast carcinoma cell line; assay type: functional, cell-based
Procedure, shortened: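 MCF-7 breast carcinoma cells were grown in replicate 24-well plates in α-MEM with 10% dialyzed FBS plus epithelial growth factor, hydrocortisone and insulin. Cells were exposed for 72 h at 37 °C under 6.5% CO2 and counted electronically with a Coulter counter. IC50 was estimated from semilog plots using averaged data from a single experiment on replicate plates.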

[3] = Ratio between Ki values of CCRF-CEM and CEM/MTX; assay type: functional
[4] = target: T1, Dihydrofolate reductase (Homo sapiens, UniProt P00374); assay: Tested for inhibitory concentration against human dihydrofolate reductase(DHFR)
T1 sequence (P00374 whole entry): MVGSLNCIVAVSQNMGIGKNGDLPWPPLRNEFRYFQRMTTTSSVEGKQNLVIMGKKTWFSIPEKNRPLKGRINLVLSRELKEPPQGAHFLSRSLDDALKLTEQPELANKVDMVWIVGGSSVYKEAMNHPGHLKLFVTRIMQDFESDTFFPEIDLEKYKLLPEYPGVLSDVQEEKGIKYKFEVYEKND

[5] = test system: CCRF-CEM; assay: Tested for the inhibition of [14C]-DDATHF influx in CCRF-CEM cells of human leukemic lymphoblast; assay type: functional, cell-based
Procedure, shortened: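 Influx of (6R)-[14C]DDATHF (2 μM) into wild-type CCRF-CEM human leukemic lymphoblasts was measured with the inhibitor present. Ki was calculated from Dixon plots and reported as mean ± SE of two to seven separate experiments.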

[6] = test system: CCRF-CEM; assay: cells; conditions: Homo sapiens
[7] = test system: CCRF-CEM; assay: Tested for inhibition of [14C]-DDATHF influx in CEM/MTX cells of human leukemic lymphoblasts; assay type: functional, cell-based
Procedure, shortened: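 Influx of (6R)-[14C]DDATHF (2 μM) into CEM/MTX cells was measured. Before the assay, cells normally kept in 1 μM MTX were held out of MTX for 3–4 generations. Ki came from Dixon plots and is given as mean ± SE of two to seven separate experiments.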

[8] = test system: CCRF-CEM; assay: Tested for inhibitory concentration of cell growth against CCRF-CEM cell lines of human leukemic lymphoblast
[9] = test system: SCC-25; assay: Tested for inhibitory concentration against human SCC25 cell line; assay type: functional, cell-based; procedure, shortened: as §1
[10] = test system: CCRF-CEM; assay: Tested in vitro for relative activity against CCRF-CEM human Leukemic lymphoblast by using TS as primary target; assay type: functional
[11] = test system: CCRF-CEM; assay: Tested in vitro for inhibitory concentration against CCRF-CEM human Leukemic lymphoblast by using TS as primary target; assay type: functional, cell-based
[12] = target: T1, Dihydrofolate reductase; assay: rested for inhibitory concentration against human dihydrofolate reductase(DHFR)

Structure (SMILES)	IC50 [1] [µM]	IC50 [2] [µM]	IC50 [4] [µM]	Ki [5] [µM]	Ki [7] [µM]	IC50 [9] [µM]	further results
Nc1nc(N)c2nc(CNc3ccc(C(=O)NC(CCCNC(=O)c4ccccc4C(=O)O)C(=O)O)cc3)cnc2n1 (stereo not given)	0.00089	0.0007	0.0122	0.65	0.44	0.001	Ratio [3]: 0.68; IC50 [6]: 0.11 µM; IC50 [8]: 0.00108 µM
CN(Cc1ccc2[nH]c(C=O)nc(=O)c2c1)c1ccc(C(=O)NC(CCC(=O)O)C(=O)O)s1 (stereo not given)	–	–	–	–	–	–	Relative activity [10]: 23; IC50 [11]: 0.0047 µM
Nc1nc(N)c2nc(CNc3c(Cl)cc(C(=O)NC(CCCNC(=O)c4ccccc4C(=O)O)C(=O)O)cc3Cl)cnc2n1 (stereo not given)	0.0016	–	0.0102	–	–	0.0025	–
Nc1nc(N)c2nc(CNc3ccc(C(=O)NC(CCNC(=O)c4ccccc4C(=O)O)C(=O)O)cc3)cnc2n1 (stereo not given)	0.019	0.006	0.0116	–	–	0.0129	–
Nc1nc(N)c2nc(CNc3ccc(C(=O)NC(CCCCNC(=O)c4ccccc4C(=O)O)C(=O)O)cc3)cnc2n1 (stereo not given)	0.004	0.002	–	–	–	0.0179	IC50 [12]: 0.0114 µM
Nc1nc(N)c2nc(CNc3ccc(C(=O)N[C@@H](CCC(=O)O)C(=O)O)cc3)cnc2n1 [AMINOPTERIN]	0.004	–	–	–	–	0.0069	–
Nc1nc(=O)c2nc(CNc3ccc(C(=O)N[C@@H](CCC(=O)O)C(=O)O)cc3)cnc2[nH]1 [FOLIC ACID]	–	–	–	167	8.95	–	Ratio [3]: 0.054
Nc1nc(=O)c2c([nH]1)NCC(CNc1ccc(C(=O)N[C@@H](CCC(=O)O)C(=O)O)cc1)N2C=O (stereo not given in full) [LEUCOVORIN]	–	–	–	–	0.74	–	–
CN(Cc1cnc2nc(N)nc(N)c2n1)c1ccc(C(=O)N[C@@H](CCC(=O)O)C(=O)O)cc1 [METHOTREXATE]	0.0058	–	–	4.48	9.74	–	IC50 [6]: 2.55 µM; IC50 [8]: 0.0105 µM
COc1cc(NCc2ccc3nc(N)nc(N)c3c2C)cc(OC)c1OC [TRIMETREXATE]	0.0063	–	–	–	–	0.008	–
